≈ marks a conversion by molar mass, not a printed value.
Legend:
Type in all cases: functional
[1] = system: DLD-1; assay: Cytotoxicity against human DLD1 cells after 3 days by methylene blue staining; conditions: DLD-1, 72 h, read-out: ED50 (the source's name)
Summary of the method: (§1)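 Cells grown in RPMI-1640 at 37 °C, 5% CO2, seeded at 2880 cells/well for 3 h, then given sample (prepared at 1, 10, 40 and 100 µg/mL) for 3 days at 37 °C. Fixed in 10% formaldehyde/0.9% saline, stained with 1% methylene blue in 0.01 M borate, eluted with EtOH/0.1 M HCl, A650 read. ED50 is the concentration halving absorbance versus untreated cells.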

[2] = Cytotoxicity against human medulloblastoma cells after 3 days by methylene blue staining; conditions: Medulloblastoma cell, 72 h, read-out: ED50 (the source's name); summary of the method: as §1
[3] = system: KB; assay: Cytotoxicity against human KB cells after 3 days by methylene blue staining; conditions: 72 h, read-out: ED50 (the source's name); summary of the method: as §1

In the case of `C=CC(=C)CC[C@]1(C)[C@H]2C[C@H](OC(=O)C(C)CC)C=C3[C@H](OC(C)=O)O[C@H](OC(C)=O)[C@@]32[C@H](O)C[C@@H]1C` (relative stereo), the EC50 [1] is reported as 1.18 µg/mL (≈ 2.28 µM), the EC50 [2] is reported as 1.93 µg/mL (≈ 3.72 µM) and the EC50 [3] is reported as 3.6 µg/mL (≈ 6.94 µM).
In the case of `C=CC(=C)CC[C@]1(C)[C@H]2C[C@H](OC(=O)C(C)CC)C=C3[C@H](OC(=O)CCC)O[C@H](OC(C)=O)[C@@]32[C@H](O)[C@H](OC(C)=O)[C@@H]1C` (stereo partly drawn) [CASEAMEMBRIN D], the EC50 [1] is reported as 1.81 µg/mL (≈ 2.99 µM), the EC50 [2] is reported as 2.42 µg/mL (≈ 4 µM) and the EC50 [3] is reported as 5.57 µg/mL (≈ 9.21 µM).
For `C=CC(=C)CC[C@]1(C)[C@H]2C[C@H](OC(=O)C(C)CC)C=C3[C@H](OC(C)=O)O[C@H](OC(C)=O)[C@@]32[C@H](OC(=O)CCC)C[C@@H]1C` (stereo partly drawn) [CASEAMEMBRIN M], the EC50 [1] was 14.2 µg/mL (≈ 24.1 µM), the EC50 [2] was 14.4 µg/mL (≈ 24.5 µM) and the EC50 [3] was 18.4 µg/mL (≈ 31.3 µM).
Compound `C=CC(=C)CC[C@]1(C)[C@H]2C[C@H](OC(=O)CCC)C=C3[C@H](OC(C)=O)O[C@H](OC(C)=O)[C@@]32[C@H](O)[C@H](OC(C)=O)[C@@H]1C` [CASEAMEMBRIN N] has an EC50 [1] of 4.37 µg/mL (≈ 7.77 µM), an EC50 [2] of 3.27 µg/mL (≈ 5.81 µM) and an EC50 [3] of 8.94 µg/mL (≈ 15.9 µM).
In the case of `C=CC(=C)CC[C@]1(C)[C@H]2C[C@H](OC(=O)CC(C)C)C=C3[C@H](OC(C)=O)O[C@H](OC(C)=O)[C@@]32[C@H](O)[C@H](OC(C)=O)[C@@H]1C` [CASEAMEMBRIN O], the EC50 [1] is reported as 2.54 µg/mL (≈ 4.4 µM), the EC50 [2] is reported as 1.94 µg/mL (≈ 3.36 µM) and the EC50 [3] is reported as 6.94 µg/mL (≈ 12 µM).
`CO[C@@]12[C@H](COC(N)=O)C3=C(C(=O)C(C)=C(N)C3=O)N1C[C@@H]1N[C@@H]12` [MITOMYCIN] showed an EC50 [1] of 0.1 µg/mL (≈ 0.299 µM), an EC50 [2] of 0.1 µg/mL (≈ 0.299 µM) and an EC50 [3] of 0.13 µg/mL (≈ 0.389 µM).

— ChEMBL document CHEMBL1158834, “Cytotoxic clerodane diterpenoids from Casearia membranacea” (2005)
